Measurements gathered from unrelated publications.
Sample: plasma

| SMILES | system | conditions | measurement | value |
| --- | --- | --- | --- | --- |
| c1cc([C@H]2CC[C@]3(CC2)OO[C@]2(O3)C3CC4CC(C3)CC2C4)ccc1OCCN1CCOCC1 | human | oral, 200 mg, patients | AUC(0-inf) | 3180 ng·h/mL |
| COc1ccc(C[C@@H]2NC(=O)[C@H]([C@@H](C)O)NC(=O)[C@@H]3[C@@H]4CCN3C(=O)[C@@H]3Cc5cn(c6ccc(F)cc56)CCCCCCN(Cc5ccc(cc5)CCNC(=O)[C@]5(C)CCCN5C2=O)C(=O)CCC(=O)N[C@@H](C)C(=O)N[C@H](CNC(=O)CCCCC[N+](C)(C)C)C(=O)N[C@@H](Cc2cccc(c2)CNC(=O)CO4)C(=O)N3)cc1 | human | oral, 200 mg, single dose | AUC(0-t) | 0.481 µM·h |
| CC(=C/C=C/C(C)=C/C(=O)O)/C=C1\CCCc2ccccc21 | human | oral, 20 mg, single dose, fasted, healthy volunteers | AUC(0-inf) | 827 ng·h/mL |
| Cc1ncc2n1-c1ccc(Cl)cc1C(c1ccccc1F)=NC2 | male human | oral, 7.5 mg | AUC | 117 ng·h/mL |
| N=C(N)NCCC[C@@H](NC(=O)[C@@H](N)Cc1ccccc1)C(=O)N[C@@H](Cc1ccccc1)C(=O)N[C@@H](CCCCN)C(N)=O | human | subcutaneous, 25 mg, patients | AUC(0-t) | 4620 ng·h/mL |
| CC(C)[C@H](N)C(=O)NCCCS(=O)(=O)O | human | oral, 256.5 mg, multiple doses, twice daily, fasted | AUC(0-t) | 11200 ng·h/mL |
| C=CCNc1c(O)cc2c(O)c1C[C@@H](C)C[C@H](OC)[C@H](O)[C@@H](C)/C=C(\C)[C@H](OC(N)=O)[C@@H](OC)/C=C\C=C(/C)C(=O)N2 | human | intravenous, 400 mg/m², patients, infusion | AUC(0-inf) | 11700 ng·h/mL |
| CN(C)CCc1c[nH]c2ccccc12 | human | intravenous, 9 mg, healthy volunteers, infusion | AUC(0-inf) | 5.87 ng·h/mL |
| C=C(C)[C@@H]1CC[C@]2(NCCN3CCS(=O)(=O)CC3)CC[C@]3(C)[C@H](CC[C@@H]4[C@@]5(C)CC=C(C6=CC[C@@](COc7ncccc7C#N)(C(=O)O)CC6)C(C)(C)[C@@H]5CC[C@]43C)[C@@H]12 | human | oral, 100 mg, fasted, tablet | AUC(0-inf) | 28000 ng·h/mL |
| OCc1ncc2n1-c1ccc(Cl)cc1C(c1ccccc1F)=NC2 | human | oral, 2 mg | AUC(0-inf) | 9.63 ng·h/mL |
